In ChEMBL document CHEMBL4229323, “Merocyclophanes C and D from the Cultured Freshwater Cyanobacterium Nostoc sp. (UIC 10110)” (J Nat Prod, 2017):

Columns and labels:
Type in all cases: functional, cell-based
MDA-MB-435 = experiment: Cytotoxicity in human MDA-MB-435 cells assessed as reduction in cell viability incubated for 72 hrs by cell-titer-96 aqueous one solution cell proliferation assay; conditions: MDA-MB-435, 72 h
Summary of the method: (§1)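 Cells were seeded and cultured overnight at 37 °C in 5% CO2, then exposed to sample, paclitaxel (positive control) or DMSO vehicle for 72 h. Viability was read by CellTiter 96 AQueous One Solution (MTS) assay, and IC50 was calculated relative to the vehicle control.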

MDA-MB-231 = experiment: Cytotoxicity in human MDA-MB-231 cells assessed as reduction in cell viability incubated for 72 hrs by cell-titer-96 aqueous one solution cell proliferation assay; conditions: MDA-MB-231, 72 h; summary of the method: as §1
OVCAR-3 = experiment: Cytotoxicity in human OVCAR3 cells assessed as reduction in cell viability incubated for 72 hrs by cell-titer-96 aqueous one solution cell proliferation assay; conditions: OVCAR-3, 72 h; summary of the method: as §1

| SMILES | IC50 (MDA-MB-435) | IC50 (MDA-MB-231) | IC50 (OVCAR-3) |
| --- | --- | --- | --- |
| C[C@H]1CCCC[C@H](CCCC(Cl)Cl)c2c(O)cc(cc2O)[C@H](OC(N)=O)[C@@H](C)CCCC[C@H](CCCC(Cl)Cl)c2c(O)cc(cc2O)[C@@H]1O | 3200 nM | 1200 nM | 4200 nM |
| CCCC[C@H]1CCCCC[C@@H](C)c2cc(O)c(c(O)c2)[C@@H](CCCCO)CCCCC[C@@H](C)c2cc(O)c1c(O)c2 | 1600 nM | 1400 nM | 1400 nM |
| CCCC[C@H]1CCCCC[C@@H](C)c2cc(O)c(c(O)c2)[C@@H](CCCC)CCCCC[C@@H](C)c2cc(O)c1c(O)c2 | 9800 nM | 6200 nM | 5100 nM |
| C[C@H]1CCCC[C@H](CCCC(Cl)Cl)c2c(O)cc(cc2O)[C@H](OC(N)=O)[C@@H](C)CCCC[C@H](CCCC(Cl)Cl)c2c(O)cc(cc2O)[C@@H]1OC(N)=O | 2400 nM | 1000 nM | 4300 nM |
| CCCC[C@H]1CCCC[C@H](C)[C@@H](OC(C)=O)c2cc(O)c(c(O)c2)[C@@H](CCCC)CCCC[C@H](C)[C@@H](OC(C)=O)c2cc(O)c1c(O)c2 | 12000 nM | 13000 nM | 10000 nM |
| C[C@@H]1CCCCC[C@H](CCCCO)c2c(O)cc(cc2O)[C@H](C)CCCCC[C@H](CCCCO)c2c(O)cc1cc2O | 900 nM | 1000 nM | 2000 nM |
